In brackets after ≈: the same amount, converted by molar mass. Activity calls are given as the source filed them. The rule behind the calls is not given here.
Experiments:
[1] = system: KB; assay: Cytotoxicity against human KB cells in presence of 5-amino-1H-imidazole-4-carboxamide; type: functional, cell-based
[2] = system: L1210; assay: Antitumor activity against mouse L1210 cells assessed as increase in life span at 14 to 75 mg/kg administered from day 1 to day 9 relative to control; type: functional, organism-based
[3] = system: KB; assay: Cytotoxicity against human KB cells; type: functional; conditions: read-out: ED50 (the source's name)
How it was run: (§1)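 Growth inhibition of cultured cells. Activity is expressed as ED50 in μg/mL.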

[4] = system: HEp-2; assay: Cytotoxicity against human Hep2 cells in presence of 5-amino-1H-imidazole-4-carboxamide; type: functional, cell-based
[5] = system: L1210; assay: Antitumor activity against mouse L1210 cells assessed as increase in life span at 33 mg/kg administered from day 1 to day 9 relative to control; type: functional
How it was run: (§2)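 In vivo assay in mice bearing leukemia L1210, dosed on days 1–9. Read-out is percent increase in life span of treated leukemic mice over untreated leukemic controls.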

[6] = Cytotoxicity against human Hep2 cells; type: functional; conditions: HEp-2, read-out: ED50 (the source's name); how it was run: as §1
[7] = system: L1210; assay: Antitumor activity against mouse L1210 cells assessed as increase in life span administered from day 1 to day 9 relative to control; type: functional; design: concentration or dose not given beside the values; how it was run: as §2

SMILES	Activity [1]	Activity [2]	EC50 [3] [µg/mL]	Activity [4]	Activity [5] [%]	EC50 [6] [µg/mL]	Activity [7] [%]
Nc1cc(Cl)c2nc[nH]c2n1	Active	Active	1 (≈ 5.93 µM)	Active	79	0.3 (≈ 1.78 µM)	
Cc1ccc(S(=O)(=O)/N=c2\cc(Cl)c3ncn4c3n2C[C@H]2O[C@@H]4[C@@H]3OC(C)(C)O[C@@H]32)cc1			> 22			> 22	<15
CSc1cc(N)nc2c1ncn2[C@@H]1O[C@H](CO)[C@@H](O)[C@H]1O			> 22			> 22	<15
CSc1cc(N)nc2[nH]cnc12			> 22			> 22	<15
CC(=O)Nc1cc(Cl)c2nc[nH]c2n1			> 22			> 22	<15
CSc1cc(NC(C)=O)nc2[nH]cnc12			> 22			> 22	<15
Nc1cc(Cl)c2ncn([C@@H]3O[C@H](CO)[C@@H](O)[C@H]3O)c2n1			> 22			> 22	<15
Nc1cc(S)c2ncn([C@@H]3O[C@H](CO)[C@@H](O)[C@H]3O)c2n1			> 22			> 22	<15
